Experimental data reported in ChEMBL document CHEMBL1142308, “Synthesis and structure-activity relationships of N-(3-phenylpropyl)-N'-benzylpiperazines: Potent ligands for sigma1 and sigma2 receptors” (Bioorg Med Chem, 2008).

Experiments:
[1] = target: T1, Sigma non-opioid intracellular receptor 1 (Cavia porcellus, UniProt Q60492); experiment: Displacement of [3H](+)-PTZ from sigma1 receptor in Hartley guinea pig brain
[2] = Displacement of [3H]DTG from sigma2 receptor in Hartley guinea pig brain; set-up: species or system Cavia porcellus
[3] = target: Delta-type opioid receptor (Mus musculus) (UniProt P32300); experiment: Displacement of [3H]NTI from delta opioid receptor in mouse brain; format: tissue-based; set-up: concentration or dose not given beside the values
Procedure, shortened: (§1)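 Brain membranes came from guinea pig for mu and kappa and from mouse for delta. Radioligands were [3H]DAMGO (mu), [3H]NTI (delta) and [3H]U69,593 (kappa). The read-out is percent displacement of radioligand binding at a single concentration of 1–2 of test compound.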

[4] = target: Mu-type opioid receptor (Cavia porcellus) (UniProt P97266); experiment: Displacement of [3H]DAMGO from mu opioid receptor in guinea pig brain; set-up: concentration or dose not given beside the values; procedure, shortened: as §1
[5] = target: Kappa-type opioid receptor (Cavia porcellus) (UniProt P41144); experiment: Displacement of [3H]U69593 from kappa opioid receptor in guinea pig brain; set-up: concentration or dose not given beside the values; procedure, shortened: as §1
Cavia porcellus = species on record: Cavia porcellus; experiment: Ratio of Ki for sigma2 receptor in Hartley guinea pig brain to Ki for sigma1 receptor in Hartley guinea pig brain
Procedure, shortened: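 Selectivity is expressed as the sigma2/sigma1 Ki ratio. The sigma1 Ki comes from [3H](+)-pentazocine displacement and the sigma2 Ki from [3H]DTG displacement, both in guinea pig brain. Each Ki is from Cheng-Prusoff, using Kd 2.3 nM and 23.9 nM respectively, with duplicates repeated 3–6 times.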

[6] = target: T1, Sigma non-opioid intracellular receptor 1; experiment: Displacement of [3H]pentazocine from sigma1 receptor in guinea pig membrane; format: cell membranes
[7] = target: T1, Sigma non-opioid intracellular receptor 1; experiment: Displacement of [3H]pentazocine from sigma1 receptor in guinea pig membrane in presence of phenytoin; format: cell membranes
Procedure, shortened: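 [3H](+)-pentazocine sigma1 binding run as the standard assay, but with phenytoin in 0.15 M NaOH vehicle added to every tube; parallel controls received NaOH only. Trials performed in duplicate, 3–5 trials; ratio of IC50 with versus without phenytoin used for agonist/antagonist profiling.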

[8] = Binding affinity to sigma receptor
[9] = target: T2, 5-hydroxytryptamine receptor 1A (Homo sapiens, UniProt P08908); experiment: Binding affinity to 5HT1A receptor
T2 sequence (P08908 whole entry): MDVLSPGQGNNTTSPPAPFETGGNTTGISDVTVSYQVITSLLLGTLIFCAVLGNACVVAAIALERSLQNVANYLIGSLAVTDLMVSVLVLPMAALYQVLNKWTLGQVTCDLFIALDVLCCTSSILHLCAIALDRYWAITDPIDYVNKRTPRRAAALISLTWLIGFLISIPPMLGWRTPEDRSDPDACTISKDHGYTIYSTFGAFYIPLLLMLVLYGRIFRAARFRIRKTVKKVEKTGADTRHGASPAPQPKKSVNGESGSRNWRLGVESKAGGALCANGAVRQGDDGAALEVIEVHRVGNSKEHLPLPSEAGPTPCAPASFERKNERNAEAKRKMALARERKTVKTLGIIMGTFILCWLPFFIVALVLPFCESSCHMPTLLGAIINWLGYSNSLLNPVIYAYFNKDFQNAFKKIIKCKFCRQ

D(2) dopamine receptor = D(2) dopamine receptor (Homo sapiens, UniProt P14416); experiment: Binding affinity to dopamine D2 receptor
[10] = target: Sigma non-opioid intracellular receptor 1 (Cavia porcellus) (UniProt Q60492); experiment: Ratio of IC50 for sigma1 receptor in absence of phenytoin to in presence of phenytoin in guinea pig membrane; format: cell membranes
Procedure, shortened: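 Sigma1 competition binding against [3H](+)-pentazocine in guinea pig brain homogenates, with phenytoin in 0.15 M NaOH vehicle added to every tube, alongside controls given only 0.15 M NaOH. Incubation medium was pH 7.44 at 37 °C with the NaOH additions. Ratio is IC50 without phenytoin over IC50 with it. Run in duplicate, repeated 3–6 times.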

Sequence of Mu-type opioid receptor (Cavia porcellus) (P97266 whole entry): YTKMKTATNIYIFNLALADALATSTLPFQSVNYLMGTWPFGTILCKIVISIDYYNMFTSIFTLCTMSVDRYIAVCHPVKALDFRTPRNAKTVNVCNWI
Sequence of Kappa-type opioid receptor (Cavia porcellus) (P41144 whole entry): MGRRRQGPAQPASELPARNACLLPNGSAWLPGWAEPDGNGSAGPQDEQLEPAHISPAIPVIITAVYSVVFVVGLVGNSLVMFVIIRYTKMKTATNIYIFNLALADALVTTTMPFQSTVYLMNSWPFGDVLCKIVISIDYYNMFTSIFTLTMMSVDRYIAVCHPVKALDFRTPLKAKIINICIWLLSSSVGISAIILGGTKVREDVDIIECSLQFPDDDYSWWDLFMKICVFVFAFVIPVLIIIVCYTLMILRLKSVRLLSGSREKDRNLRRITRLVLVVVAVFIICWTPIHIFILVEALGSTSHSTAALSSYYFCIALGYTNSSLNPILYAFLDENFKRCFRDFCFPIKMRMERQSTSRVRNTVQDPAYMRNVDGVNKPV
T1 sequence (Q60492 whole entry): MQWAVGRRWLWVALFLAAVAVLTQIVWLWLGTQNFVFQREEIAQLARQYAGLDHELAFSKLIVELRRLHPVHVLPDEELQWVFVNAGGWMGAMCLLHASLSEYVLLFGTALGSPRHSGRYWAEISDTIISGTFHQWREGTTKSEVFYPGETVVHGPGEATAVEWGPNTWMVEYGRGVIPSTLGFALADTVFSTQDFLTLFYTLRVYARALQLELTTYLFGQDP
Sequence of Delta-type opioid receptor (Mus musculus) (P32300 whole entry): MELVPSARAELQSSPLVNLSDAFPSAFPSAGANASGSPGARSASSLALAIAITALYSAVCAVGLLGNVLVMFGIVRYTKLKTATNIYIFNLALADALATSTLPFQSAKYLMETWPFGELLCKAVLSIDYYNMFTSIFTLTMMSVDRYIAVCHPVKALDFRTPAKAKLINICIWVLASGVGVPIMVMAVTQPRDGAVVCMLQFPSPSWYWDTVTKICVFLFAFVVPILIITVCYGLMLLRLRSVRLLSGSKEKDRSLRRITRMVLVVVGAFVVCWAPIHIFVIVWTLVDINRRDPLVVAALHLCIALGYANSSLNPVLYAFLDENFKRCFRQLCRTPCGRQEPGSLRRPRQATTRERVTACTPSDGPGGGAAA
Sequence of Sigma non-opioid intracellular receptor 1 (Cavia porcellus) (Q60492 whole entry): as the sequence (Q60492 whole entry) above
Sequence of D(2) dopamine receptor (P14416 whole entry): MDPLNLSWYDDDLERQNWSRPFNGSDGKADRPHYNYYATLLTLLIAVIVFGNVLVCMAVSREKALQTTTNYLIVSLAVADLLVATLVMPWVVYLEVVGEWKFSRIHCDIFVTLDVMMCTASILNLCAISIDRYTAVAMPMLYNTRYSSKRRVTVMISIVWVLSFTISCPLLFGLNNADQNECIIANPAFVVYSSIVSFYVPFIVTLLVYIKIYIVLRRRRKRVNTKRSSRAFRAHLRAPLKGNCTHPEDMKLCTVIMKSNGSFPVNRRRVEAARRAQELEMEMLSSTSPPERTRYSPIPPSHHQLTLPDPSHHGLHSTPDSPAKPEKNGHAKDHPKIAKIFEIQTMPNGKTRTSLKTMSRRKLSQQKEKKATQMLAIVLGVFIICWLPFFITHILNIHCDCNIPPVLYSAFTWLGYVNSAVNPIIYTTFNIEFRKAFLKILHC

Structure (SMILES)	Ki [1] [nM]	Ki [2] [nM]	Activity [3] [%]	Activity [4] [%]	Activity [5] [%]	Ratio Ki (Cavia porcellus)	IC50 [6] [nM]	IC50 [7] [nM]	IC50 [8] [nM]	IC50 [9] [nM]	IC50 (D(2) dopamine receptor) [nM]	Ratio IC50 [10]
O=[N+]([O-])c1ccc(CN2CCN(CCCc3ccccc3)CC2)cc1	0.37	3.29	< 5	< 5	< 5	8.9						
Cc1ccc(CN2CCN(CCCc3ccccc3)CC2)cc1	1.17	17.5	< 5	< 5	< 5	15						
COc1cccc(CN2CCN(CCCc3ccccc3)CC2)c1	0.87	14.2	< 5	< 5	< 5	16.3						
O=[N+]([O-])c1cccc(CN2CCN(CCCc3ccccc3)CC2)c1	0.93	1.59	< 5	< 5	< 5	1.7						
Ic1cccc(CN2CCN(CCCc3ccccc3)CC2)c1	0.39	1.03	< 5	< 5	< 5	2.6						
COc1ccc2c(c1)[C@]13CCCC[C@@H]1[C@H](C2)N(C)CC3 [DEXTROMETHORPHAN]							232	15.2				
COc1ccc(CCN2CCN(CCCc3ccccc3)CC2)cc1OC [[11C]SA4503]		89.5										
COc1ccc(CN2CCN(CCCc3ccccc3)CC2)cc1	0.76	32.8	< 5	< 5	< 5	43.2						
Brc1ccccc1CN1CCN(CCCc2ccccc2)CC1	0.6	4.12	< 5	< 5	< 5	6.9						
O=[N+]([O-])c1ccccc1CN1CCN(CCCc2ccccc2)CC1	2.8	3.79	< 5	< 5	< 5	1.4						
c1ccc(CCCN2CCN(Cc3ccccc3)CC2)cc1	0.66	34.3	< 5	< 5	< 5	52	1.47	1.89	20	> 100	> 100	0.8
Fc1cccc(CN2CCN(CCCc3ccccc3)CC2)c1	1.36	13.8	< 5	< 5	< 5	10.2						
